A selection: hits, their analogues and other compounds. The true share with any hit is near 2.9%.
SENP8 block-1 = SENP8 protease inhibitors, primary screen, biochemical, luminescence. purified SENP8, Z-RLRGG-aminoluciferin cleavage. 1.2% of 330,000 active. inhibition, % at 10 µM. Sentrin-specific protease 8 (Homo sapiens), Q96LD8; in the data active = inhibition above about 50%
SENP7 block = SENP7 protease inhibitors, primary screen, biochemical, luminescence, uHTS; 1.5% of 330,000 active; recombinant SENP7, Z-RLRGG-aminoluciferin luminescence, 40 min; inhibition, % at 5 µM; Sentrin-specific protease 7 (Homo sapiens), Q9BQF6; AID 434973, 2010;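 active = inhibition above about 50% at the single test dose, limit read from the data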;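 note: plate controls were DMSO with enzyme for no effect and no enzyme buffer wells for full effect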
Apaf-1 inh = inhibitors of human Apaf-1 apoptosome, primary screen, biochemical, DEVD-Rh110 fluorescence, uHTS; Apoptotic protease-activating factor 1 (Homo sapiens), O14727; reconstituted apoptosome caspase-3 activity; inhibition, % at 20 µM; 0.71% of 330,000 active; active = inhibition of at least 40% at 20 µM;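 note: plate controls were DMSO wells for no effect and DEVD-CHO caspase inhibitor wells for full effect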
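Assay system: Apoptosome proteins | Medium: pH 7.5 Hepes buffer with CHAPS, BSA, DTT | Also added: Cytochrome c and DEVD-Rh110 substrate | Times: 30 min plus 50 min, RT | Detection: Rhodamine 110 fluorescence at Ex 480/Em 540 nm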
SENP1 FRET inh = human SENP1 catalytic domain inhibitors, primary screen, biochemical, FRET, uHTS; AID 624204, 2012; inhibition, % at 10 µM; recombinant SENP1 catalytic domain, CyPet-SUMO1-YPet FRET cleavage; 0.21% of 360,000 active;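 active = inhibition at least 30% at 10 µM, raw YFP signal under a set limit, fluorescence ratio 0.5 to 1.5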;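 note: 0% = enzyme with DMSO and 100% = no enzyme wells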
Target sequence (Q9P0U3 419-644 limits assumed): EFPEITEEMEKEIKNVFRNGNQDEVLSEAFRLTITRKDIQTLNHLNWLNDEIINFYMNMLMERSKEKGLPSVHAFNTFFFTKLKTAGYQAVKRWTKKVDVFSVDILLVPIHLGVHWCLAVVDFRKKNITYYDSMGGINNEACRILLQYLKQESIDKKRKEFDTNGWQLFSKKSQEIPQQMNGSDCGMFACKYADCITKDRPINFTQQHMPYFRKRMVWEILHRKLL
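Material: hSENP1 catalytic domain, recombinant; medium: Tris pH 8 with BME, BSA, NP40 and catalase; compound: single concentration of 10 µM compound, 0.5% DMSO final; technique: FRET read of cyan and yellow fluorescence; timing: 50 min enzyme reaction, room temperature, light-protected; reagent: SFCypet-SUMO1-SFYpet substrate at 25 nM; control set: no-enzyme low, enzyme-DMSO high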
SENP6 block = SENP6 protease inhibitors, primary screen, biochemical, luminescence, uHTS | Sentrin-specific protease 6 (Homo sapiens), Q9GZR1 | 1.8% of 330,000 active | inhibition, % at 10 µM | Recombinant SENP6 catalytic domain, aminoluciferin luminescence | AID 2599, 2010;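 active = inhibition above about 50% at the single tested dose, limit read from the data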;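 note: plate controls were DMSO wells with enzyme for no effect and DMSO wells lacking enzyme for full effect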
Target sequence (Q9GZR1 628-1112 limits assumed): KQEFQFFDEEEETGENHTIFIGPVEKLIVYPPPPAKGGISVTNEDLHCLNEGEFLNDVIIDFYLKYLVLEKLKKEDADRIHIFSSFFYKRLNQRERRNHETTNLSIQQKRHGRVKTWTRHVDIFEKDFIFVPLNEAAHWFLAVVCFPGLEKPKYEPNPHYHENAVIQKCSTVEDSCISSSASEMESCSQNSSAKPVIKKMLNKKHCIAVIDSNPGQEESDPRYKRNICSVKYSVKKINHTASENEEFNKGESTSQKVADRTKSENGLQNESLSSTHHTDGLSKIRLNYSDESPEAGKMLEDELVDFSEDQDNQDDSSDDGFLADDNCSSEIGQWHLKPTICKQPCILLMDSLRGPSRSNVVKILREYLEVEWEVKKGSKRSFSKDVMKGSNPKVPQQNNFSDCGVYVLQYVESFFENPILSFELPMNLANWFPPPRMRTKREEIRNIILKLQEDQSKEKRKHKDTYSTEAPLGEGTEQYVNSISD
SENP8 block-2 = human SENP8 protease inhibitors, primary screen, biochemical, fluorescence, Nedd8 protein substrate, uHTS; Sentrin-specific protease 8 (Homo sapiens), Q96LD8; AID 602440, 2012; recombinant SENP8; 0.64% of 360,000 active; inhibition, % at 20 µM; in the data active = inhibition mostly above about 40%, no sharp cut-off; inactive = mostly below about 27%
SENP8 confirm = SENP8 protease inhibitors, retest, confirmation, biochemical, luminescence, single concentration. shares compounds with SENP7 block. inhibition, % at 12.5 µM. AID 488912, 2010. Recombinant SENP8, Z-RLRGG-aminoluciferin luminescence, 60 min. 40% of 6,200 active;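 active = mean inhibition across replicates above about 50%, limit read from the data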
SENP6 conf = SENP6 protease inhibitors, confirmation, biochemical, luminescence, single concentration; 58% of 6,200 active; recombinant SENP6, Z-RLRGG-aminoluciferin luminescence; shares compounds with SENP7 block; inhibition, % at 12.5 µM
SENP7 conf = SENP7 protease inhibitors, retest, confirmation, biochemical, luminescence, single concentration; AID 488917, 2010; shares compounds with SENP7 block; 69% of 6,200 active; recombinant SENP7, Z-RLRGG-aminoluciferin luminescence, 40 min; inhibition, % at 12.5 µM
Casp3 select = caspase-3 protease inhibitors, confirmation, selectivity assay for SENP inhibitor project, biochemical, single concentration; purified caspase-3, Z-DEVD-aminoluciferin luminescence, 60 min; 60% of 6,200 active; inhibition, % at 12.5 µM; shares compounds with SENP7 block;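 active = mean inhibition above about 50%, limit read from the data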;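 note: plate controls were enzyme with DMSO for no effect and wells without caspase-3 for full effect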
SENP luc ctr = counter-screen for SENP inhibitors: luminescence interference. inhibition, % at 12.5 µM. Pre-incubated SENP8/Z-RLRGG-aminoluciferin, luciferase luminescence interference. 39% of 6,200 active. shares compounds with SENP7 block;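 active = mean inhibition above about 50% when retested at one dose, limit read from the data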;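 note: plate controls were DMSO wells with completed reaction for no effect and substrate without enzyme for full effect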
* hit, by the source's call; · = not tested or not shown.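 Rule for the calls, unless noted: active = mean inhibition above about 50% in the one-dose retest (limit read from the data); inactive = the rest.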

SMILES | SENP8 block-1 | SENP7 block | Apaf-1 inh | SENP1 FRET inh | SENP6 block | SENP8 block-2 | SENP8 confirm | SENP6 conf | SENP7 conf | Casp3 select | SENP luc ctr
N#C/C(=C\c1ccc(N2CCCCC2)c([N+](=O)[O-])c1)c1nn(-c2ccccc2)c(N)c1C#N | -11.1 | 1.1 | 4.1 | -2.0 | -5.8 | 5.6 | · | · | · | · | ·
O=C(Nc1ccccc1)NN(C(=O)CCl)c1ccccc1 | 3.0 | 9.1 | 6.6 | 0.0 | 2.3 | 9.0 | · | · | · | · | ·
CC(C)c1ccc(C(=O)CN2C(=O)NC3(CCc4ccccc43)C2=O)cc1 (centres undefined) | -6.9 | -1.8 | 30.4 | -0.3 | -10.6 | 9.4 | · | · | · | · | ·
C[C@@H]1CN([C@@H](C)CO)C(=O)CCCn2cc(nn2)CO[C@H]1CN(C)S(=O)(=O)c1ccc2c(c1)OCCCO2 | · | · | · | 0.7 | · | 11.5 | · | · | · | · | ·
CCOc1ccccc1OCCCC(=O)Nc1cc(S(=O)(=O)N2CCCCC2)ccc1C | · | · | · | 1.5 | · | 19.3 | · | · | · | · | ·
O=C(O)C(CCc1ccccc1)N1CCOCC1 (centres undefined) | · | · | · | 0.1 | · | 24.5 | · | · | · | · | ·
Cc1ccc(-c2cc(C(=O)N3CCOCC3)no2)cc1 | 45.3 | 58.1* | -1.5 | 1.1 | 60.9* | 9.8 | 52.8* | 49.7 | 82.3* | 81.2* | 55.2*
Cn1sc(NC(=O)c2cccc(Cl)c2)nc1=O | 64.6* | 69.5* | -11.0 | 2.7 | 68.5* | 8.8 | 11.3 | 72.4* | 91.8* | 81.8* | 71.9*
O=C(Nc1nc2ccccc2s1)c1cnccn1 | 93.0* | 8.2 | -14.5 | 1.4 | 96.6* | 10.0 | 6.4 | 56.4* | 75.7* | 79.1* | 39.6
CCOC(=O)Cn1c(=O)c2c(nc3n2CCCCN3c2ccc(C)cc2)n(C)c1=O | -1.9 | -3.1 | 10.4 | 0.0 | -3.2 | -11.4 | · | · | · | · | ·
O=C(/C=C/Nc1ccccc1F)c1ccc(Br)cc1 | · | · | · | -43.0 | · | -51.0 | · | · | · | · | ·
NC(=O)c1c(NC(=O)c2ccccc2F)sc2c1CCCC2 | 18.8 | 20.2 | 13.7 | -2.1 | 56.4* | -159.7 | -7.4 | 25.9 | 2.0 | 4.1 | -4.4
O=C(/C=C/c1ccc(O)c(O)c1)c1ccccc1O | 96.8* | 96.7* | 2.8 | -15.2 | 13.9 | 20.1 | 10.8 | 100.7* | 103.1* | 95.2* | 98.8*
N#C/C(=C(/O)c1ccc([N+](=O)[O-])o1)c1nc2ccccc2[nH]1 | 39.3 | 42.5 | -4.5 | -35.7 | 65.8* | 33.2 | -1.6 | -1.0 | -3.7 | -1.6 | -3.5
Cc1cc(C)n(-c2ccc(C(=O)Nc3sccc3C(N)=O)cc2)n1 | 37.2 | 63.3* | 10.1 | -5.2 | 74.8* | -234.2 | 63.8* | 64.5* | 82.0* | 58.0* | 37.1
COc1ccc2nc(NC(=O)CSc3ccccc3)sc2c1 | -9.4 | 2.1 | 15.6 | -1.8 | 6.5 | 9.5 | · | · | · | · | ·
CCCCCCCCN1C(=O)[C@H](CC(=O)NCc2ccc(OC)c(OC)c2)C[C@@]2(C(=O)OC)CC(C)(C)CC=C12 | · | · | · | 0.2 | · | 20.1 | · | · | · | · | ·
COc1cc(N=Nc2ccc3ccccc3c2)ccc1O | 93.6* | 94.8* | 24.0 | 1.8 | 96.6* | 6.3 | 94.5* | 95.9* | 101.0* | 73.4* | 94.2*
COc1ccc(-c2csc(=NCCO)n2-c2ccccc2)cc1 | · | · | · | 3.0 | · | 19.0 | · | · | · | · | ·
CCN1CCN(Cc2ccc(NC(=O)c3ccc(C)c(NC(=O)c4ccno4)c3)cc2C(F)(F)F)CC1 | -12.4 | 15.1 | 24.2 | -2.8 | -4.6 | 8.1 | · | · | · | · | ·
Cc1cccc(C(=O)NCC(=O)OCc2nc(N)nc(Nc3ccccc3C)n2)c1 | 2.8 | 0.4 | -0.5 | -1.4 | 15.6 | 6.6 | · | · | · | · | ·
CCCc1cc(C(=O)NNC(=S)Nc2cccc(C)c2)cs1 | 80.0* | 94.3* | 26.5 | -0.2 | 78.9* | 10.3 | 33.1 | 26.5 | 7.7 | 3.6 | 20.6
COc1cc(OC)cc(C(=O)Nc2ccc3nc4n(c(=O)c3c2)CCCCC4)c1 | 79.9* | 82.6* | 2.5 | 3.5 | 81.4* | 2.9 | 86.9* | 86.0* | 97.6* | 88.1* | 55.0*
Cc1cc(C)nc(SCC(=O)N/N=C/c2ccc3c(c2)OCO3)n1 | 52.4* | 4.4 | -23.2 | 1.1 | 61.7* | -6.3 | 6.0 | 9.3 | -4.9 | 1.5 | 7.1
CC(C)Oc1ccc(C(=O)Nc2nc3ccccc3[nH]2)cc1 | 96.7* | 100.3* | 8.5 | -1.3 | 96.7* | -0.3 | 91.0* | 98.8* | 103.3* | 98.4* | 68.2*
SMILES | SENP8 block-1 | SENP7 block | Apaf-1 inh | SENP1 FRET inh | SENP6 block | SENP8 block-2 | SENP8 confirm | SENP6 conf | SENP7 conf | Casp3 select | SENP luc ctr
Nc1cc2c(cc1Cl)-c1ccc([N+](=O)[O-])cc1C2=NO | · | · | · | 89.6 | · | 23.6 | · | · | · | · | ·
Nc1nc2c(-c3ccc(Br)cc3)nnn2c2ccccc12 | -7.1 | 69.9* | -0.7 | -21.9 | -4.6 | -286.3 | -0.9 | 2.2 | -1.3 | -0.3 | -3.7
c1ccc(Nc2nc(-c3ccccc3)ns2)cc1 | 60.5* | 83.4* | 11.8 | -0.6 | 76.9* | 10.1 | -5.4 | 52.6* | 91.7* | 46.6 | 8.2
CC(C)C(=O)N1CCCC1(C)C(=O)Nc1ccc(F)cc1 (centres undefined) | · | · | · | 0.1 | · | 10.5 | · | · | · | · | ·
CSc1nc2sc3c(c2c(=O)n1C)CCC(C)C3 (centres undefined) | 47.7 | 50.1* | 3.9 | -0.7 | 62.8* | -7.2 | 7.3 | 7.2 | 19.1 | 24.7 | 10.4
COc1ccc(CNC(=O)C2CCC(CNS(=O)(=O)c3ccccc3)CC2)cc1 (centres undefined) | -4.5 | -1.8 | 4.3 | 0.7 | -2.2 | 9.4 | · | · | · | · | ·
Cc1ncc(CO)c(CNc2ccc(Oc3ccccc3)cc2)c1O | 2.5 | -8.8 | -1.2 | -14.7 | -13.4 | -10.0 | · | · | · | · | ·
